SMILES strings stand for the structures.

What all share (details): in vivo
Data set [1] relates to Rattus norvegicus. In words: AUC (infinity) in wild-type Sprague-Dawley rat treated with loperamide at 10 mg/kg, po by LC-MS/MS analysis. Set-up: time infinity, dose 10 mg/kg, route oral. It counts as ADME, organism-based, Plasma. The gist of the method:
(§1)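 Male Sprague-Dawley rats (knockout or wild type matched for age and weight), femoral artery and vein cannulated, at least 2 days recovery. Crossover design: IV bolus 1 mg/kg on day 0 (saline with 0.2 M equivalents HCl), oral gavage 10 mg/kg on day 3 (water with 0.2 M equivalents HCl). Arterial plasma sampled to 24 h (Mdr1a oral arm to 4 h). Analysed by LC-MS/MS and noncompartmental analysis.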

Data set [2] has as its system Rattus norvegicus. In words: Cmax in wild-type Sprague-Dawley rat treated with loperamide at 10 mg/kg, po by LC-MS/MS analysis. It counts as ADME, organism-based. Set-up: dose 10 mg/kg, route oral. In short, it runs like this:
as §1

Data set [3] deals with Rattus norvegicus. Kind of data set: Cmax in MRP2 knockout Sprague-Dawley rat treated with loperamide at 10 mg/kg, po by LC-MS/MS analysis. It counts as ADME, organism-based. Set-up: dose 10 mg/kg, route oral. The gist of the method:
as §1

The test system of data set [4] is Rattus norvegicus. Kind of data set: AUC (0 to 4 hrs) in wild-type Sprague-Dawley rat treated with loperamide at 10 mg/kg, po by LC-MS/MS analysis. It counts as ADME, organism-based, Plasma. Set-up: time < 4 hr, dose 10 mg/kg, route oral.
Data set [5] relates to Rattus norvegicus. In words: AUC (infinity) in MRP2 knockout Sprague-Dawley rat treated with loperamide at 10 mg/kg, po by LC-MS/MS analysis. It counts as ADME, organism-based, Plasma. Set-up: time infinity, dose 10 mg/kg, route oral. In short, it runs like this: as §1
In data set [6] the test system is Rattus norvegicus. Kind of data set: Ratio of AUC (0 to 4 hrs) for metabolite to AUC (0 to 4 hrs) for parent compound in BCRP knockout Sprague-Dawley rat at 10 mg/kg, po by LC-MS/MS analysis. Set-up: dose 10 mg/kg, route oral. It counts as ADME, organism-based.
Data set [7] has as its system Rattus norvegicus. Kind of data set: AUC (0 to 4 hrs) in MDR1A knockout Sprague-Dawley rat treated with loperamide at 10 mg/kg, po by LC-MS/MS analysis. It counts as ADME, organism-based, Plasma. Set-up: time < 4 hr, dose 10 mg/kg, route oral.
For data set [8], the system named is Rattus norvegicus. In words: Ratio of AUC (0 to 4 hrs) for metabolite to AUC (0 to 4 hrs) for parent compound in MRP2 knockout Sprague-Dawley rat at 10 mg/kg, po by LC-MS/MS analysis. It counts as ADME, organism-based. Set-up: dose 10 mg/kg, route oral.
Data set [9] relates to Rattus norvegicus. In words: Cmax in BCRP knockout Sprague-Dawley rat treated with loperamide at 10 mg/kg, po by LC-MS/MS analysis. It counts as ADME, organism-based. Set-up: dose 10 mg/kg, route oral. In short, it runs like this:
as §1

Data set [10] deals with Rattus norvegicus. Kind of data set: Ratio of AUC (0 to 4 hrs) for metabolite to AUC (0 to 4 hrs) for parent compound in wild-type Sprague-Dawley rat at 10 mg/kg, po by LC-MS/MS analysis. Set-up: dose 10 mg/kg, route oral. It counts as ADME, organism-based.
Data set [11] concerns Rattus norvegicus. In words: Ratio of AUC (0 to 4 hrs) for metabolite to AUC (0 to 4 hrs) for parent compound in MDR1A knockout Sprague-Dawley rat at 10 mg/kg, po by LC-MS/MS analysis. Set-up: dose 10 mg/kg, route oral. It counts as ADME, organism-based.
Data set [12] deals with Rattus norvegicus. Kind of data set: Cmax in MDR1A knockout Sprague-Dawley rat treated with loperamide at 10 mg/kg, po by LC-MS/MS analysis. Set-up: dose 10 mg/kg, route oral. It counts as ADME, organism-based. The gist of the method:
as §1

Data set [13] concerns Rattus norvegicus. Kind of data set: AUC (infinity) in BCRP knockout Sprague-Dawley rat treated with loperamide at 10 mg/kg, po by LC-MS/MS analysis. It counts as ADME, organism-based, Plasma. Set-up: time infinity, dose 10 mg/kg, route oral. The gist of the method: as §1

For `CNC(=O)C(CCN1CCC(O)(c2ccc(Cl)cc2)CC1)(c1ccccc1)c1ccccc1`, the AUC with Rattus norvegicus [1] is reported as 1875 ng.Eq.hr/ml; with Rattus norvegicus [4] it was 427 ng.Eq.hr/ml; in the data set with Rattus norvegicus [5], 3658 ng.Eq/ml; in the data set on Rattus norvegicus [7] it was 635 ng.Eq.hr/ml; with Rattus norvegicus [13], 3256 ng.Eq.hr/ml. Besides, the Cmax worked out at 158 ng.Eq/ml in the data set with Rattus norvegicus [2], 109 ng.Eq/ml in the data set with Rattus norvegicus [3], 150 ng.Eq/ml in the data set on Rattus norvegicus [9] and 193 ng.Eq/ml in the data set with Rattus norvegicus [12]. In addition, the “Ratio AUC” value amounted to 3.3 in the data set on Rattus norvegicus [6], 3.5 in the data set on Rattus norvegicus [8], 2.3 in the data set with Rattus norvegicus [10] and 1 in the data set on Rattus norvegicus [11].

The values above are taken from ChEMBL document CHEMBL3526049 (Drug Metab Dispos, 2012).
